An excerpt weighted towards active compounds, which were near 2.2% of everything screened.
Hck Nef HTS – blocks Nef-activated human Hck kinase. hit rate 0.68% among 220,000. AID 463187. Recombinant Hck-YEEI plus Nef, Z-Lyte FRET kinase assay. P08631. inhibition, % at 20 µM;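 active = Hck-Nef kinase inhibition above about 50%, limit read from the data; inactive = inhibition below that limit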
p97 ATPase inh – blocks human p97 ATPase activity. recombinant p97 ATPase, Kinase-Glo ATP luminescence, 3 h. hit rate 0.42% among 220,000. P55072. AID 1481. inhibition, % at 8 µM; in the data active = inhibition above about 15%
14-3-3 Bad PPI – disrupts binding of bovine 14-3-3 zeta to phospho-Bad peptide; hit rate 0.71% among 220,000; TR-FRET 14-3-3zeta/Dy647-pBad peptide displacement, 1 h; AID 781; inhibition, % at 21.7 µM;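 active = inhibition above about 70%, limit read from the data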
Target sequence (P63103 whole entry, looked up): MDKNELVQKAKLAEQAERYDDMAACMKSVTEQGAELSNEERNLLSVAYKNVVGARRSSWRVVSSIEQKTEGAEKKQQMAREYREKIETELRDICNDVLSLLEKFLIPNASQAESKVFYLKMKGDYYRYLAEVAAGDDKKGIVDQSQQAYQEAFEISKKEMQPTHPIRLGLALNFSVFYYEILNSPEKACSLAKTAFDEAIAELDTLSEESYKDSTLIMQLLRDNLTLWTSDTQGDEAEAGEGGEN
Calb biofilm kill – mixtures killing C. albicans biofilm; inhibition, % at 7.6 µM; C. albicans biofilm persisters + clotrimazole, fluorescence viability; primary screen in compound mixtures of four per well; hit rate 0.02% among 120,000;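 active = inhibition above 30.3% in the primary screen of four-compound pools, then above 30% when the compound was retested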;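 also: compounds exposed to preformed 24 h biofilms for 48 h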
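Incubation: 24 h biofilm formation, then 48 h compound exposure, 37 °C | Material: C. albicans biofilms | Buffer or medium: RPMI/MOPS medium, pH 7.0 | Measured by: 2-h Alamar Blue fluorescence, 535/590 nm excitation/emission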
PERK inhibitor – inhibitors of human PERK kinase; inhibition, % at 5.6 µM; CHO PERK-DD fusion, SEAP luminescence translation reporter; hit rate 0.17% among 220,000; Q9NZJ5;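 active = inhibition above the mean inhibition of all tested compounds plus 3 SD, set separately per screening campaign, cut at about 2.9% in these data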;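 also: PERK kinase domain activated by AP20187 dimerizer at 100 nM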
eIF4E 4G PPI – eIF4E/eIF4G interaction inhibition in translation initiation. hit rate 0.37% among 220,000. inhibition, % at 21.7 µM. P63073+Q04637. TR-FRET eIF4E-eIF4GI(517-606) binding, 2 h. AID 782;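 active = inhibition above about 30%, limit read from the data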
Hck-Nef confirm – Hck-Nef kinase inhibition, confirmation; hit rate 28% among 1,300; calls only at 10 µM; Recombinant Hck-YEEI:Nef, Z-Lyte FRET kinase assay; AID 463188; shares compounds with Hck Nef HTS;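 active = average inhibition of at least 50%, with Z-scores no higher than 3 in both the phospho-tyrosine peptide and fluorescence counterscreens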
Large screens that a line does not name were inactive (follow-up assays come after a bar, where shown).

CCN1C(=O)/C(=C/c2ccc3c(c2)CCN3CCCCl)C(=O)NC1=S	Hck Nef HTS 55 | Hck-Nef confirm active
C/C(CC(c1ccccc1)c1c(O)c2ccccc2oc1=O)=N\Nc1ccc([N+](=O)[O-])cc1[N+](=O)[O-] (configuration not stated)	none
Cc1ccc2c(c1)=NC(=O)/C(=C/c1c(O)[nH]c(=O)[nH]c1=O)C=2	Hck Nef HTS 65 | Hck-Nef confirm active
CC(C)CCn1c(N)c(C(=O)NCc2cccs2)c2nc3ccccc3nc21	none (no result: Calb biofilm kill)
Cc1ccc(N2C(=O)NC(=O)/C(=C\C=C\c3ccco3)C2=O)cc1	none
Cc1ccc2c(c1)C1CN(C)CCC1N2C(=O)CCCN1C(=O)c2cccc3cccc(c23)C1=O (configuration not stated)	none
CC1C(C)N1CC(O)Cn1ccnc1[N+](=O)[O-] (configuration not stated)	none
C=CCNC(=O)c1c(N)n(CCN2CCOCC2)c2nc3ccccc3nc12	Hck Nef HTS 50 (not shown: Calb biofilm kill)
O=C1NC(=O)N(c2ccccc2)C(=O)/C1=C/C=C/c1ccco1	none
O=C1NC(=S)N(c2ccc(F)cc2)C(=O)/C1=C\c1ccoc1	Hck Nef HTS 79, 14-3-3 Bad PPI 76, eIF4E 4G PPI 34 | Hck-Nef confirm active
Cc1ccc2c(c1)=C/C(=C\c1c(O)[nH]c(=S)[nH]c1=O)C(=O)N=2	none
NC(Cc1ccccc1)c1nc(-c2ccccc2)no1 (configuration not stated)	none
C=CCN1C(=O)NC(=O)/C(=C/C=C/c2ccccc2)C1=O	Hck Nef HTS 51 | Hck-Nef confirm inactive
CN1C(=O)/C(=C/C=C/c2ccco2)C(=O)NC1=S	Hck Nef HTS 54 | Hck-Nef confirm inactive
COc1cc(N2CCOCC2)ccc1C=C1C(=O)NC(=O)NC1=O	none
CN(C)c1ccc(/C=C/C=C2/C(=O)NC(=O)N(c3ccccc3)C2=O)cc1	Hck Nef HTS 57 | Hck-Nef confirm inactive
O=C1NC(=O)N(CCc2ccc(F)cc2)C(=O)/C1=C\C=C\c1ccccc1	none
O=C1NC(=O)C(=Cc2ccc(Sc3ccccc3)o2)C(=O)N1	none
CN1C(=O)C(=Cc2ccc(Sc3ccccc3)o2)C(=O)N(C)C1=O	Hck Nef HTS 70 | Hck-Nef confirm inactive
O=C1NC(=O)C(=Cc2ccc(OCCOc3ccc([N+](=O)[O-])cc3)cc2)C(=O)N1	Hck Nef HTS 63 | Hck-Nef confirm inactive
CC(=O)N(C1=NCCCS1)c1ccccc1Cl	none
COc1ccc(OC)c(N2C(=O)NC(=O)/C(=C/c3ccc([N+](=O)[O-])s3)C2=O)c1	Hck Nef HTS 89 | Hck-Nef confirm inactive
Cc1cccc(NC2=NCCCS2)c1	none
Cc1ccc(N2C(=O)/C(=C/c3ccc(CN(CCC#N)S(C)(=O)=O)o3)C(=O)NC2=S)cc1C	none (no result: Calb biofilm kill)
Nc1c(C(=O)NCc2ccco2)c2nc3ccccc3nc2n1CCN1CCCCC1	none (no result: Calb biofilm kill)
CCCCC(=O)N/N=C/c1c(O)n(CCc2ccc(OC)c(OC)c2)c(=O)[nH]c1=O	Hck Nef HTS 78 | Hck-Nef confirm inactive
CCCNC1=C(C)C(=O)C2=C(C1=O)C(COC(N)=O)[C@]1(OC)C3NC3CN21 (some centres not stated)	none
Cc1ccc(N2C(=O)NC(=O)/C(=C\C=C\c3ccco3)C2=O)cc1C	Hck Nef HTS 68 | Hck-Nef confirm inactive
Cc1cccc(N2C(=O)/C(=C/c3ccc(CN(CCC#N)S(C)(=O)=O)o3)C(=O)NC2=S)c1	Hck Nef HTS 53 (no result: Calb biofilm kill) | Hck-Nef confirm inactive
CCCC/C(=N\O)c1c[nH]c2ccccc12	none (no result: Calb biofilm kill)
CCCCC(=O)N/N=C/c1c(O)n(CCc2ccccc2)c(=O)[nH]c1=O	none
CN1C(=O)NC(=O)/C(=C\C=C\c2ccccc2[N+](=O)[O-])C1=O	Hck Nef HTS 93 | Hck-Nef confirm inactive
O=P1(Oc2ccccc2)OCCCS1 (configuration not stated)	none
Nc1c(C(=O)NCC2CCCO2)c2nc3ccccc3nc2n1Cc1ccco1 (configuration not stated)	Hck Nef HTS 60
O=C1/C(=C\c2ccc(Cl)c(Cl)c2)N2CCC1CC2	none
CN(c1ccc(OCC(=O)N2CCN(C/C=C/c3ccccc3)CC2)cc1)S(=O)(=O)c1cccs1	none
Cc1cc(C=C2C(=O)NC(=S)NC2=O)c(C)n1C1CCCC1	Hck Nef HTS 71 | Hck-Nef confirm inactive
O=C(O)C1C2CC3CC(C2)CC1(n1ncc(N2CCC4(CC2)OCCO4)c(Cl)c1=O)C3 (configuration not stated)	none
O=c1c2ccccc2[se]n1-c1ccccc1	Hck Nef HTS 102, eIF4E 4G PPI 77 | Hck-Nef confirm active
CCOP(=O)(OCC)C(NC(=O)CC(C)C)C(Cl)(Cl)Cl (configuration not stated)	none
O=C1NC(=O)C(=Cc2coc3ccc(O)cc3c2=O)C(=O)N1	Hck Nef HTS 78 | Hck-Nef confirm active
CN1C(=O)C(=Cc2coc3ccccc3c2=O)C(=O)N(C)C1=O	Hck Nef HTS 81 | Hck-Nef confirm active
O=C1NC(=O)N(Cc2ccccc2)C(=O)/C1=C\C=C\c1ccco1	Hck Nef HTS 59 | Hck-Nef confirm inactive
O=C1NC(=O)N(c2ccc(Cl)cc2)C(=O)/C1=C\c1ccc(Sc2nc3ccccc3[nH]2)o1	Hck Nef HTS 57 | Hck-Nef confirm inactive
COCCNC(=O)c1c(N)n(CCC(C)C)c2nc3ccccc3nc12	Hck Nef HTS 64 (no result: Calb biofilm kill) | Hck-Nef confirm inactive

Screening data from PubChem.
